Assay results reported in ChEMBL document CHEMBL5653631, “A Potent and Selective ULK1 Inhibitor Suppresses Autophagy and Sensitizes Cancer Cells to Nutrient Stress” (iScience, 2018).

Assays:
[1] = biological target: T1, Activin receptor type-1B (Homo sapiens) (UniProt P36896); test: Inhibition of human recombinant ALK4 at 40 nM related to control ULK1
T1 sequence (whole entry): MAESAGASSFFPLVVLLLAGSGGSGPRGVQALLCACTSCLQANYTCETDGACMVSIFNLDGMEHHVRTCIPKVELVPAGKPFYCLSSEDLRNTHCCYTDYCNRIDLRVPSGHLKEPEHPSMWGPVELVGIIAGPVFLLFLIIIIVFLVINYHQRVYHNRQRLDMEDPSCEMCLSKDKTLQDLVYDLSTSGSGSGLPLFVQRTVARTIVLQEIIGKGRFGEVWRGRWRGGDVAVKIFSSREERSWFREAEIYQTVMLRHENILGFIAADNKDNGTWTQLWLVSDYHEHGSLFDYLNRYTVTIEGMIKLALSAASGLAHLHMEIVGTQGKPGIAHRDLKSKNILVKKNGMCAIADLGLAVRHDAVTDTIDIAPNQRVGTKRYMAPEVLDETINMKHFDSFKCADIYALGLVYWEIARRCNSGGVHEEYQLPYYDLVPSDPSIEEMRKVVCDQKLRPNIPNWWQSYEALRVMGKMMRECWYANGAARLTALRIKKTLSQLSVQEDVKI
Method in brief: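 Radiometric activity assays in a panel of 327 human recombinant kinases, each run in duplicate at one inhibitor concentration. Activity remaining is expressed as percent of vehicle control, and percent inhibition is calculated as 100% minus percent activity remaining.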

[2] = biological target: Ribosomal protein S6 kinase alpha-5 (Homo sapiens) (UniProt O75582); test: Inhibition of human recombinant MSK1 at 40 nM related to control ULK1
[3] = biological target: Serine/threonine-protein kinase 24 (Homo sapiens) (UniProt Q9Y6E0); test: Inhibition of human recombinant MST3 at 40 nM in presence of ATP by radiometric assay relative to control
[4] = biological target: Mitogen-activated protein kinase 14 (Homo sapiens) (UniProt Q16539); test: Inhibition of human recombinant p38alpha at 15 nM related to control ULK1
[5] = biological target: Ribosomal protein S6 kinase alpha-2 (Homo sapiens) (UniProt Q15349); test: Inhibition of human recombinant RSK3 at 15 nM in presence of ATP by radiometric assay relative to control
[6] = biological target: T2, Tyrosine-protein kinase ZAP-70 (Homo sapiens) (UniProt P43403); test: Inhibition of human recombinant ZAP70 at 15 nM related to control ULK1
T2 sequence (whole entry): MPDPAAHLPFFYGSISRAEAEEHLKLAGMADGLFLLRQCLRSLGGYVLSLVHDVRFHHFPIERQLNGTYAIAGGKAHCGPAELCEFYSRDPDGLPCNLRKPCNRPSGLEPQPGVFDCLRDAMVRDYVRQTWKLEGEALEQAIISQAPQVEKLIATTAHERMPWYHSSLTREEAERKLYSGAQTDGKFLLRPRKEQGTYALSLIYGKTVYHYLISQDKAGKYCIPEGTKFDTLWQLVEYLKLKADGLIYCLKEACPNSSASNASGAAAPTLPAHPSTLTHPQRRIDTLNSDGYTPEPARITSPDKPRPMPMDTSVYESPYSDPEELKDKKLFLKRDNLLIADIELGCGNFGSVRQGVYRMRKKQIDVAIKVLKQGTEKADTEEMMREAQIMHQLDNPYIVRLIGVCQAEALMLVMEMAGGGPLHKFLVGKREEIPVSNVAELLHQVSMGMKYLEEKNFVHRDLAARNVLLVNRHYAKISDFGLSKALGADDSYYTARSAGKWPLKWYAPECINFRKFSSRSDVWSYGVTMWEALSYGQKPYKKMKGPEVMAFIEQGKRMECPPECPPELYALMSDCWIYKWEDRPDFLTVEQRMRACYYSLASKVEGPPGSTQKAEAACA

[7] = biological target: T3, Ephrin type-A receptor 1 (Homo sapiens) (UniProt P21709); test: Inhibition of human recombinant EphA1 at 500 nM in presence of ATP by radiometric assay relative to control
T3 sequence (whole entry): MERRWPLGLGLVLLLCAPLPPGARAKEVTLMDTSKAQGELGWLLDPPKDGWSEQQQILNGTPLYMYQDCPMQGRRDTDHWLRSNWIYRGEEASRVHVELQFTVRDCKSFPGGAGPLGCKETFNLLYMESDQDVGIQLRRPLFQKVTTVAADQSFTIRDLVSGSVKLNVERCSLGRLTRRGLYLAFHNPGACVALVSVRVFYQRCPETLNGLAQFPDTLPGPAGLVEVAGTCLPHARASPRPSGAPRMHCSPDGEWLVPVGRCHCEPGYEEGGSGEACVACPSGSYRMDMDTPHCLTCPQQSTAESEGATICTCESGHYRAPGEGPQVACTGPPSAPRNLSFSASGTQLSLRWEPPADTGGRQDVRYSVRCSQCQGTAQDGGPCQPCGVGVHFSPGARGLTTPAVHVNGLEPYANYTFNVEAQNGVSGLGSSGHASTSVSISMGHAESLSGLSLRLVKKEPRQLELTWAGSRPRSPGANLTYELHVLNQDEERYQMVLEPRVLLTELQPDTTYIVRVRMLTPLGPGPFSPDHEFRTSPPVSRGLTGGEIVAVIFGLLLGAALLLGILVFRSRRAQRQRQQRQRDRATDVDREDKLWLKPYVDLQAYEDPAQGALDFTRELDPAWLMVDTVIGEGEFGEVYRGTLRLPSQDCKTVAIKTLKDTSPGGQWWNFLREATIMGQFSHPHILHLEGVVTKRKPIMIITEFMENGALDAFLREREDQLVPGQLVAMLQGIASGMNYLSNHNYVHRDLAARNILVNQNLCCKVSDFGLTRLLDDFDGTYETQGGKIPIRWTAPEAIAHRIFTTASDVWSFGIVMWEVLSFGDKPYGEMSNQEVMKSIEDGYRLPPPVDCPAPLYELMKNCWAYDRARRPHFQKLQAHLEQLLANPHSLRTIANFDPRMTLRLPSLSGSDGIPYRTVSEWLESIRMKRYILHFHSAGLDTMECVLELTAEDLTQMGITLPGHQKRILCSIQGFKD

Chain of Ribosomal protein S6 kinase alpha-2 (Homo sapiens) (Q15349 whole entry): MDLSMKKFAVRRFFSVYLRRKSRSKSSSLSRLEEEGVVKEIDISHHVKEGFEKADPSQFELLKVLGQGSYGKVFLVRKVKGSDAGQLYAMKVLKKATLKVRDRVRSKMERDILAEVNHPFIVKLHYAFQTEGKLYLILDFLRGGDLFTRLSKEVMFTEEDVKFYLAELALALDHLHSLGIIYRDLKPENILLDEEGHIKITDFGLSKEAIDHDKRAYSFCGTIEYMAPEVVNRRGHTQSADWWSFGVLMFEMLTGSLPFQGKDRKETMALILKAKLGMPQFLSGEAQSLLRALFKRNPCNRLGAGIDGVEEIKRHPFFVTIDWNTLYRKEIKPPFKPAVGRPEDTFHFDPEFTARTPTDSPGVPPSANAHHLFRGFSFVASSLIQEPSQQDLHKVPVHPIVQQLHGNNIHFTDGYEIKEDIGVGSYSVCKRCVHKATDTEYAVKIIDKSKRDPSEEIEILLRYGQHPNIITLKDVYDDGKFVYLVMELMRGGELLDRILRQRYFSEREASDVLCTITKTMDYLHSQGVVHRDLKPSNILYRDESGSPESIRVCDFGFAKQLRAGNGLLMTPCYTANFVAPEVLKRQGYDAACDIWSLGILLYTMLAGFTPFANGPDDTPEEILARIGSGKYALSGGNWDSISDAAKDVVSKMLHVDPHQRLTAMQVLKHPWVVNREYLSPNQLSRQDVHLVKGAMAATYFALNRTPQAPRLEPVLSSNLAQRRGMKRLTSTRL
Chain of Ribosomal protein S6 kinase alpha-5 (Homo sapiens) (O75582 whole entry, looked up): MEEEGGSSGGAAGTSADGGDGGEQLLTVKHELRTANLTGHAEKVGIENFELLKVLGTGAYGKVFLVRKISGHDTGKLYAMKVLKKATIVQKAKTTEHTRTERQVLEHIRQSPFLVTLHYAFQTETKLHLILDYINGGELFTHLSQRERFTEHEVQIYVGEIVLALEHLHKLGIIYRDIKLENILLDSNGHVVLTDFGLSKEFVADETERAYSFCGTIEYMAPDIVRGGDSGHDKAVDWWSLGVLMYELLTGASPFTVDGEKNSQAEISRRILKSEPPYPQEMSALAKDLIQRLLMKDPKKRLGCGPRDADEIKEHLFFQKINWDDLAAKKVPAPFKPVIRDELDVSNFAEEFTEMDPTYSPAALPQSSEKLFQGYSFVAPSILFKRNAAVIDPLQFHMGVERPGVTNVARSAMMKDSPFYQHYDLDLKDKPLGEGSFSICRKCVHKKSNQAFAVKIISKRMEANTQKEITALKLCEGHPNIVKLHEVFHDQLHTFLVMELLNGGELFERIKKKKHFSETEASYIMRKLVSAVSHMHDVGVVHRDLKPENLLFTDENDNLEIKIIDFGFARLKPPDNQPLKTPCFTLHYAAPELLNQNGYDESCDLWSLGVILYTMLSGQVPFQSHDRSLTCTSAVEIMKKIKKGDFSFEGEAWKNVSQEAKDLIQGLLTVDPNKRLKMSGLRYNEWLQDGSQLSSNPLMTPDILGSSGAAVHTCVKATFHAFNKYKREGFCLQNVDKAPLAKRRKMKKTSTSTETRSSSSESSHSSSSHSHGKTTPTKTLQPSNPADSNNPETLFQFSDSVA
Chain of Serine/threonine-protein kinase 24 (Homo sapiens) (Q9Y6E0 whole entry, looked up): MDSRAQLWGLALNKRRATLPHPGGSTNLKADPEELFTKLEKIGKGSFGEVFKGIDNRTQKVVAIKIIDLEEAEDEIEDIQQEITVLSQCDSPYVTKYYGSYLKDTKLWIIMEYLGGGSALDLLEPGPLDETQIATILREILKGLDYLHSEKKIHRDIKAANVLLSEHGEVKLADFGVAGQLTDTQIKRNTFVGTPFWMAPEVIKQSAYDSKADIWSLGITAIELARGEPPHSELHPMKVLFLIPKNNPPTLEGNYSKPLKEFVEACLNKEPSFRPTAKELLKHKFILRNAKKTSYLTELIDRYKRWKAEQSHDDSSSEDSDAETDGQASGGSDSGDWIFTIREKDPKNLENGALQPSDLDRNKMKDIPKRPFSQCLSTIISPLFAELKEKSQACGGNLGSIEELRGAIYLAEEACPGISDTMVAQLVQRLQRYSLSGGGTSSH
Chain of Mitogen-activated protein kinase 14 (Homo sapiens) (Q16539 whole entry): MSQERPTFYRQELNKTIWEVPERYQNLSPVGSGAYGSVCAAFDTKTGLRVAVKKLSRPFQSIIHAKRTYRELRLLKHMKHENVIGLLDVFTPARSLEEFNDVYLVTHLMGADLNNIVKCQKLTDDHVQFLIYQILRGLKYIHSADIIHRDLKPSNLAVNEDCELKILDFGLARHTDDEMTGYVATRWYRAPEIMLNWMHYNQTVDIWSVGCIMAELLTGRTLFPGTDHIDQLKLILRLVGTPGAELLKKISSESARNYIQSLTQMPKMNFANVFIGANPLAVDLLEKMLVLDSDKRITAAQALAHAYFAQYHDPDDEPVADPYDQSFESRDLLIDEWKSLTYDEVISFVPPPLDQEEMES

Question: For O=C(N[C@@H](C1CC1)C(F)(F)F)c1cc(-c2cnn3cc(-c4ccc(F)cc4)cnc23)cs1, which fold change (FC) [1] is on record?
Answer: The fold change (FC) was 0.

Question: What about the fold change (FC) [2] of the same compound?
Answer: Its fold change (FC) is 0.

Question: And the inhibition [3]?
Answer: Its inhibition is 20%.

Question: CC(C)[C@H](NC(=O)c1cc(-c2cnn3cc(-c4ccc(OCCN5CCCCC5)cc4)cnc23)cs1)C(F)(F)F was tested. Which fold change (FC) [4] did it give?
Answer: The fold change (FC) was 0.06.

Question: What about the inhibition [5] of the same compound?
Answer: Its inhibition is 3%.

Question: What about the fold change (FC) [6] of the same compound?
Answer: Its fold change (FC) is 0.

Question: How did the inhibition [7] turn out when CNC(=O)c1ccccc1Oc1nc(Nc2cc(OC)c(OC)c(OC)c2)ncc1Br was run?
Answer: Its inhibition is 13%.
